Assay outcomes: PubChem, several laboratories
Only a selection was taken, and hits are over-represented in it overall.
N-glyco inh: N-linked glycosylation inhibition. AID 588692. 360,000 compounds, 0.23% hits. reporter increase, % at 12.5 µM. D54 ERlucT glycosylation luciferase reporter, 24 h; percent of 100 nM tunicamycin response;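 active = mean luciferase reporter signal, scaled so untreated is 0 and the glycosylation-blocking control 100, at or above a set limit in every replicate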;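 also: luciferase carries N-glycosylation sites so blocking glycosylation raises the light; 0% = median of neutral control wells and 100% = median of 100 nM tunicamycin wells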
ALR inh: blocks human ALR sulfhydryl oxidase activity; P55789; purified ALR, DTT oxidation, H2O2 HRP-luminol luminescence; AID 485317; inhibition, % (concentration not given with the values); 290,000 compounds, 3.8% hits;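 active = mean replicate inhibition above about 79%, with every replicate also reaching it, limit read from the data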
Target sequence (P55789 whole entry, looked up): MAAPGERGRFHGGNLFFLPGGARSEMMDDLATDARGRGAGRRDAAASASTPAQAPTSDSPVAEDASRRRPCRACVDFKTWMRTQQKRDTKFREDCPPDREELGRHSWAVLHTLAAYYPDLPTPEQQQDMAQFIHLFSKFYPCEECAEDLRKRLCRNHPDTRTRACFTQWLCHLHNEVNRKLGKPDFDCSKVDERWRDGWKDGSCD
T cell modulator: modulates CD8 T cell binding to vesicles | response (vesicle binding), % at 7 µM | 2C CD8+ T cell-vesicle binding, flow cytometry; hits give low values | 330,000 compounds, 0.068% hits;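 active = response, share of CD8 T cells binding vesicles, and their 90th percentile fluorescence all below set limits, cut at about 80% in these data, passing the limit was not always enough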;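 also: values below 100% mean blocked vesicle binding to the CD8+ T cells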
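Material: murine 2C transgenic CD8+ T lymphocytes / Also added: QL9-peptide-loaded Drosophila micro-vesicles bearing Ld, ICAM-1 and B7-1 / Schedule: binding step 1.5 h, 37 °C, antibody labelling 20 min, ice / Signal: flow cytometry, PE anti-B7-1 (FL2) versus Alexa647 anti-CD8 (FL8), PFA-fixed / Evaluation: percent CD8+ FL2 mean versus row control / Benchmarks: naked versus QL9-loaded vesicles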
Active calls of the source: *; / = not tested or not shown.

SMILES	N-glyco inh	ALR inh	T cell modulator
CN1CC(C(=O)c2cccc(C(F)(F)F)c2)C(c2ccc(Cl)cc2)C1 (configuration not stated)	-4	1	406
Clc1ccccc1CNC1CN2CCC1CC2 (configuration not stated)	2	13	300
Cc1ccc(N2C(=O)NC(=O)/C(=C/c3ccc(-c4ccc(C(=O)O)c(Cl)c4)o3)C2=O)cc1	2	97*	197
CCCC/C(=N\O)c1c[nH]c2ccccc12	-2	89*	984
C1=NCCCN2CCCCC12 (configuration not stated)	1	/	/
CCN(CC)c1ccc(N=Cc2c(O)n(-c3cc(OC)ccc3OC)c(=O)[nH]c2=O)cc1	7	95*	321
COC(=O)C1=C(c2ccc(F)cc2OCc2ccccc2)C[C@@H]2CC[C@H]1N2C(=O)NCc1ccc(C)cc1	-9	22	414
O=c1[nH]c(O)c(/C=C2/C=CC(c3cc(Cl)ccc3Cl)=N2)c(=O)[nH]1	49*	3	178
Cc1ccc2c(c1)CNc1ccccc1O2	0	88*	474
Cc1cc(N2CCCCC2)ccc1C=C1C(=O)N(C)C(=S)N(C)C1=O	1	90*	210
COC(=O)C(O)(c1ccc(NC(=O)Oc2ccccc2)cc1)C(F)(F)F (configuration not stated)	2	-3	266
C=CCN1C(=O)/C(=C/c2ccc(Br)s2)C(=O)NC1=S	4	8	311
COc1cccc(C(c2nnnn2C(C)(C)C)N2CCC3(CC2)C(=O)NCN3c2ccccc2)c1OC (configuration not stated)	-2	/	/
COc1cc2c(cc1OC)-c1c(OC)c(OC)cc3c1[C@H](C2)N(C)CC3	2	-16	713
COc1cc2c(cc1O)CC1c3c(cc(O)c(OC)c3-2)CCN1C (configuration not stated)	8	99*	376
CC12CC1(C)C(=O)N(c1cc(Cl)cc(Cl)c1)C2=O (configuration not stated)	2	/	/
CN1CCN(c2ccc(NC(=O)Oc3ccccc3)cc2)CC1	3	80*	443
CCN(CC)c1ccc(N=Cc2c(O)n(CCc3ccc(OC)c(OC)c3)c(=O)[nH]c2=O)cc1	-4	/	254
COCCNC(=O)CN1C(=O)C(C)N=C(c2ccccc2)c2cc(Cl)ccc21 (configuration not stated)	3	5	594
Cc1ccc(N2C(=O)NC(=O)/C(=C\c3cc(C)n(-c4ccc(C(=O)O)cc4)c3C)C2=O)cc1	3	97*	281
C[C@H]1[C@@H](OS(=O)(=O)O)C[C@@H]2C[C@H]([C@@H](O)c3cc(=O)[nH]c(=O)[nH]3)NC3=NC[C@H]1N32	-23	/	/
Cc1ccc(/C=C2/C(=O)NC(=O)N(CCc3ccc(F)cc3)C2=O)s1	6	29	190
CC12CC(=O)C3C(CCC4CC=CCC43C)C1CCC2=O (configuration not stated)	-6	/	/
Cc1ccc(N2C(=O)NC(=O)/C(=C\c3cc(C)n(-c4cc(C(=O)O)cc(C(=O)O)c4)c3C)C2=O)cc1	1	39	77
Cc1cc(N(CCCl)CCCl)ccc1C=NNC(=O)Cc1cc(=O)oc2cc(O)ccc12	9	/	/
SMILES	N-glyco inh	ALR inh	T cell modulator
O/N=C/c1c[nH]c2ccccc12	0	/	354
CN1C(=O)/C(=C\c2ccc(N3CCCCCC3)cc2)C(=O)NC1=S	5	-12	172
Cc1ccc(/C=C2\C(=O)NC(=O)N(CCc3ccc(F)cc3)C2=O)s1	3	96*	238
N#Cc1c(/N=C/c2c(O)n(Cc3ccco3)c(=O)[nH]c2=O)sc2c1CCCC2	1	82*	420
c1ccc2c(c1)Sc1ccccc1N2CC1CN2CCC1CC2 (configuration not stated)	-1	98*	160
CC1CN2C(=O)C1(c1ccccc1)C(=O)NC2=S (configuration not stated)	-1	/	/
O=c1[nH]c(=O)n(Cc2ccco2)c(O)c1/C=N/N1CCCCCC1	1	-2	300
Cc1cc(/C=C2/C(=O)NC(=O)N(c3ccccc3)C2=O)c(C)n1-c1ccc(F)cc1	0	8	130
CC1=Nc2ccccc2/C1=C/c1c(O)[nH]c(=O)[nH]c1=O	1	0	92
CN1C(=O)N(C)C(=O)C2(Cc3cc(NC(=O)c4ccccc4)ccc3N3CCCC32)C1=O (configuration not stated)	0	-11	381
c1ccc2c(c1)CNc1ccccc1O2	0	-6	834
COC(=O)C1=C(c2ccc(OC)c(OC)c2)C[C@@H]2CC[C@H]1N2C(=O)NCc1cccc2ccccc12	-3	-6	410
